Assay results published in ChEMBL document CHEMBL1687928, “Discovery, optimization, and pharmacological characterization of novel heteroaroylphenylureas antagonists of C-C chemokine ligand 2 function” (J Med Chem, 2011).
Activity calls are given as the source filed them. No cut-off for these calls is given here.

Legend:
Rattus norvegicus [1] = experiment: Antiinflammatory activity in collagen-induced arthritis Lewis rat model assessed as inhibition of paw edema at 2 to 30 mg/kg, po BID for 28 days measured on […] by Plethysmometer; type: functional, organism-based
How it was run: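 Female Lewis SPF rats, 6 weeks old (n = 8/group), were immunized at the tail base with 900 μg bovine type II collagen in Freund's complete adjuvant (4 mg/mL M. tuberculosis) on day 0. A 450 μg boost followed on day 7. Compound in 5% aqueous gum arabic was gavaged b.i.d. for 28 days from day 0, against vehicle; methotrexate 3×/week served as positive control. Hind-limb volume was read by plethysmometer on days 0, 12, 14, 21 and 28, as % increase over day 0.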

[2] = Cmax in rat at 30 mg/kg, po; type: ADME, organism-based; design: dose 30 mg/kg, route oral; conditions: in vivo
[3] = Half life in rat at 5 mg/kg, po; type: ADME, organism-based; design: dose 5 mg/kg, route oral; conditions: in vivo
Mus musculus [4] = experiment: Toxicity in ICR mouse assessed as increase in feeding behavior at 1000 mg/kg, po administered as single dose; type: organism-based; design: dose 1000 mg/kg, route oral; conditions: in vivo
CYP2C9 [5] = target: T1, CYP2C9 (Homo sapiens, UniProt P11712); experiment: Inhibition of CYP2C9 at 100 uM; type: ADME
T1 sequence (P11712 whole entry): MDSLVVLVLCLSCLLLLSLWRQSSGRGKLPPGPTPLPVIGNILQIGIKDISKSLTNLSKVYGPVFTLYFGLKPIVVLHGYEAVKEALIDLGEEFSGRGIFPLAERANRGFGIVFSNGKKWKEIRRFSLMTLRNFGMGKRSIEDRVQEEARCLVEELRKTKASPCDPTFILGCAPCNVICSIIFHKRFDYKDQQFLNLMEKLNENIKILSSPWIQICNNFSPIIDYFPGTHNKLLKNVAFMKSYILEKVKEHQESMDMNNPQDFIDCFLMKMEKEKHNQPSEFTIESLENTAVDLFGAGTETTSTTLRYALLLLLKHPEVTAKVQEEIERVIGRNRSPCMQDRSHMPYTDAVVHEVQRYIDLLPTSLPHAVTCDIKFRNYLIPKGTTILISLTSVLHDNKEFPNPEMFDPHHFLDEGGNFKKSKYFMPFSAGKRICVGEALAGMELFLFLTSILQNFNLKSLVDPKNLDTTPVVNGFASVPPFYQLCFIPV

Mus musculus [6] = experiment: Toxicity in ICR mouse assessed as occurrence of hypoactivity at 500 mg/kg, po administered as single dose; type: organism-based; design: dose 500 mg/kg, route oral; conditions: in vivo
[7] = AUC (0 to 24 hrs) in rat at 5 mg/kg, po; type: ADME, organism-based; design: time < 24 hr, dose 5 mg/kg, route oral; conditions: plasma
Mus musculus [8] = experiment: Toxicity in ICR mouse at 30 mg/kg, po QD for 14 days; type: organism-based; design: dose 30 mg/kg, route oral; conditions: in vivo, 336 h
How it was run: (§1)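 Repeated-dose study in 6-week-old male ICR mice. Vehicle or 30, 100 or 300 mg/kg was given orally once daily for 14 days. Survival, behavior, body weight and liver enzymes (AST, ALT) were monitored.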

Mus musculus [9] = species: Mus musculus; experiment: Antiinflammatory activity in Freund's adjuvant-induced C57BL/6 mouse assessed as decrease in inflammatory cell infiltrates in spinal cord; type: functional, organism-based
How it was run: (§2)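 C57BL/6 mice were immunized s.c. with a MOG33-55 peptide emulsion and given pertussis vaccine (350 ng i.v.) right away and again 48 h later. From day 0, compound in 3% aqueous Tween 80 (4 mg/mL) or water was dosed orally b.i.d. Tissue cellular infiltrate was scored 0–5, from few small perivascular/meningeal infiltrates up to very large extensive infiltrate.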

[10] = Tmax in rat at 30 mg/kg, po; type: ADME, organism-based; design: dose 30 mg/kg, route oral; conditions: in vivo
How it was run: (§3)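 Rats, not fasted, received a single intravenous or oral dose.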

[11] = Tmax in rat at 100 mg/kg, po; type: ADME, organism-based; design: dose 100 mg/kg, route oral; conditions: in vivo; how it was run: as §3
[12] = Aqueous solubility of the compound at pH 7.4; type: physicochemical
Mus musculus [13] = experiment: Toxicity in ICR mouse assessed as vacuolar degeneration in liver at 300 mg/kg, po QD for 14 days; type: organism-based; design: dose 300 mg/kg, route oral; conditions: in vivo, 336 h
Mus musculus [14] = species: Mus musculus; experiment: Antiinflammatory activity in Freund's adjuvant-induced C57BL/6 mouse assessed as decrease in inflammatory cell infiltrates in cerebellum; type: functional, organism-based; how it was run: as §2
[15] = Half life in rat at 5 mg/kg, iv; type: ADME, organism-based; design: dose 5 mg/kg, route intravenous; conditions: in vivo
Mus musculus [16] = experiment: Toxicity in ICR mouse assessed as vacuolar degeneration in kidney at 300 mg/kg, po QD for 14 days; type: organism-based; design: dose 300 mg/kg, route oral; conditions: in vivo, 336 h
[17] = Clearance in rat at 5 mg/kg, iv; type: ADME, organism-based; design: dose 5 mg/kg, route intravenous; conditions: in vivo
Mus musculus [18] = experiment: Toxicity in ICR mouse assessed as increase in AST level at 300 mg/kg, po QD for 14 days; type: organism-based; design: dose 300 mg/kg, route oral; conditions: in vivo, 336 h; how it was run: as §1
Rattus norvegicus [19] = experiment: Antiinflammatory activity in complete Freund's adjuvant-induced Lewis rat arthritis model assessed as inhibition of paw edema at 30 mg/kg, po BID; type: functional, organism-based; design: dose 30 mg/kg
How it was run: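 Female Lewis SPF rats, 6 weeks old (n = 8/group), received an intradermal right hind footpad injection of 100 μL PBS-emulsified Freund's complete adjuvant (10 mg/mL M. butyricum). From day 10, compound in 5% gum arabic or vehicle was gavaged b.i.d. for a further 18 days; methotrexate 3×/week was the positive control. Left hind-limb volume was read by plethysmometer on days 0, 8, 15, 21 and 28, as % increase over day 0.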

CYP2C9 [20] = target: T1, CYP2C9; experiment: Inhibition of CYP2C9 at 1 uM; type: ADME
[21] = Tmax in rat at 5 mg/kg, po; type: ADME, organism-based; design: dose 5 mg/kg, route oral; conditions: in vivo; how it was run: as §3
Mus musculus [22] = experiment: Toxicity in ICR mouse assessed as CNS excitation at 1000 mg/kg, po administered as single dose; type: organism-based; design: dose 1000 mg/kg, route oral; conditions: in vivo
Rattus norvegicus [23] = experiment: Drug uptake in collagen-induced Lewis rat tarasal joints at 2 to 30 mg/kg, po measured 5 hrs after last dosing; type: functional, organism-based
How it was run: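 In the rat collagen-induced arthritis study (oral b.i.d. dosing for 28 days), compound concentration was measured in plasma, tarsal homogenates and thigh-bone marrow. Samples were taken 5 h after the last dose on day 28.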

For `Cc1nn(C)c2nc(N(C)CCN(C)C)c(C(=O)NC(=O)Nc3cccc(OC(C)C)c3)cc12.Cl`, the Activity (Rattus norvegicus [1]) was “Dose-dependent effect”, the Cmax [2] was 383 ng/mL and the half-life [3] was > 24 h. The Activity (Mus musculus [4]) was “Toxic”, the inhibition at 100 µM (CYP2C9 [5]) was 36% and the Activity (Mus musculus [6]) was “Toxic”. For the same molecule, the AUC(0-t) at 24 h [7] was 1620 ng·h/mL, the Activity (Mus musculus [8]) was “Non-toxic” and the Activity (Mus musculus [9]) was “Active”. It also gave a Tmax [10] of 3 h, a Tmax [11] of 3 h and a solubility [12] of 7.8 µg/mL. The Activity (Mus musculus [13]) was “Toxic”, the Activity (Mus musculus [14]) was “Active” and the half-life [15] was 10 h. For the same molecule, the Activity (Mus musculus [16]) was “Toxic”, the clearance [17] was 31.7 mL/min/kg and the Activity (Mus musculus [18]) was “Toxic”. For the same molecule, the Activity (Rattus norvegicus [19]) was “Active”, the inhibition at 1 µM (CYP2C9 [20]) was 11% and the Tmax [21] was 5 h. For the same molecule, the Activity (Mus musculus [22]) was “Toxic” and the Drug uptake (Rattus norvegicus [23]) was “Active”.
